Assay results collected from several papers.
Target: MAP kinase-interacting serine/threonine-protein kinase 1 (MKNK1, Homo sapiens, UniProt Q9BUB5)

Compound | test | conditions | remaining binding [%]
CNC(=O)Nc1ccc2c(c1)[C@@]1(CC2)OC(=O)N(CC(=O)N(Cc2ccc(F)cc2)[C@@H](C)C(F)(F)F)C1=O | cell-free assay, competition with immobilised ligand | 1 µM | 94
CN(C)c1nccc(-c2cnc3ncccn23)n1 | binding | 1 µM | 67
C[C@@H](c1ccc(-n2cnc3c(N)ncnc32)cc1)N1CCc2nn(C)c(Cc3ccccc3)c2C1=O | binding, competition with immobilised ligand | 0.1 µM | 58
Cc1nc(Cc2cccc(C(F)(F)F)c2)sc1-c1ccc(C(N)=O)nc1 | cell-free assay, competition with immobilised ligand | 1 µM | 100
N[C@@H]1CCN(c2nccc(-c3cnn4ncccc34)n2)C1 | binding | 1 µM | 68
CC(=O)C1=C(C)N(c2cccc(C(F)(F)F)c2)C(=O)N[C@@H]1c1ccc(C#N)nc1 | cell-free assay, competition with immobilised ligand | 1 µM | 100
O=C(c1ccc(Nc2ncc(Cl)c(-c3ccc(Cl)s3)n2)cc1)N1CCC(N2CCCC2)CC1 | binding, competition with immobilised ligand | 1 µM | 45
CN(C)c1nccc(-c2cnn3ncccc23)n1 | binding | 1 µM | 100
COc1cnc(Nc2cccc(S(N)(=O)=O)c2)nc1N1CCN(c2ccccc2)CC1 | binding, competition with immobilised ligand | 1 µM | 83
C[C@@H]1CN(c2ccc3ncc(-c4ccc5[nH]nc(C6CC6)c5c4)n3n2)C[C@H](C)O1 | binding, competition with immobilised ligand | 50 nM | 92
CC1CCCN1c1nccc(-c2cnn3ncccc23)n1 (stereo not shown) | binding | 1 µM | 89
Nc1ncc2c(n1)-c1c([nH]c3ccc(C#CC4CC4)cc13)CCCC2 | binding, competition with immobilised ligand | 1 µM | 86
O=C(NCC1CCOCC1)c1n[nH]cc1NC(=O)c1c(F)cccc1F | binding, competition with immobilised ligand | 1 µM | 88
O=C(NCCCN1CCOCC1)c1ccc(Nc2ncc(Cl)c(-c3ccc(Cl)s3)n2)cc1 | binding, competition with immobilised ligand | 1 µM | 84
CN(c1nccc(-c2cnn3ncccc23)n1)C1CC1 | binding | 1 µM | 98
CC(=O)N1CCC(c2ccc(C(=O)NC(=N)N)cc2C(F)(F)F)CC1 | cell-free assay, competition with immobilised ligand | 1 µM | 100
CNC(=O)[C@@H]1CC[C@@H](n2c(-c3ccc4cnccc4c3)nc3ccc(C(=O)NCc4cccc(C(N)=O)c4)cc32)C1 | binding, competition with immobilised ligand | 1 µM | 100
CCN1CCN(Cc2ccc(C(=O)Nc3ccc(C)c(Oc4ccc5c(c4)CC(=O)N5)c3)cc2C(F)(F)F)CC1 | binding, competition with immobilised ligand | 1 µM | 100
O=C(NCCCC1CCCCC1)c1ccc(CNC(=O)c2cnn(-c3ccccc3)c2C(F)(F)F)cc1 | cell-free assay, competition with immobilised ligand | 0.1 µM | 98
CN(C)c1ncc(F)c(-c2cnn3ncccc23)n1 | binding | 1 µM | 62
O=C(c1ccc(Nc2nccc(-c3cc4ccccc4s3)n2)cc1)N1CCC(N2CCCC2)CC1 | binding, competition with immobilised ligand | 1 µM | 18
CN(c1ccnc(CNc2nc(Nc3ccc4c(c3)CC(=O)N4)ncc2C(F)(F)F)n1)S(C)(=O)=O | cell-free assay, competition with immobilised ligand | 1 µM | 45
C[C@@H]1CCN(c2nccc(-c3cnn4ncccc34)n2)C1 | binding | 1 µM | 74
Cc1cc(C)c(-n2ccn3nc(-c4cccnc4)cc23)cc1NC(=O)c1cc(C#N)cc(S(F)(F)(F)(F)F)c1 | cell-free assay, competition with immobilised ligand | 0.1 µM | 83.8
c1cncc(-c2cccc(Nc3nccc(NC4CCCCC4)n3)c2)c1 | binding, competition with immobilised ligand | 10 µM | 89
